Measured values taken from ChEMBL document CHEMBL4177719, “Synthesis and evaluation of biaryl derivatives for structural characterization of selective monoamine oxidase B inhibitors toward Parkinson's disease therapy” (Bioorg Med Chem, 2018).
pIC50, pKi: −log10 of the molar value. Calls of active or inactive are those of the source. The calls are words filed in the database; no cut-off is given here.

What was measured:
[1] = molecular target: T1, Amine oxidase [flavin-containing] B (Homo sapiens, UniProt P27338); assay: Inhibition of recombinant human MAO-B using benzylamine as substrate preincubated for 15 mins followed by substrate addition measured after 20 mins by amplex red reagent based spectrophotometric assay
T1 sequence (P27338 whole entry): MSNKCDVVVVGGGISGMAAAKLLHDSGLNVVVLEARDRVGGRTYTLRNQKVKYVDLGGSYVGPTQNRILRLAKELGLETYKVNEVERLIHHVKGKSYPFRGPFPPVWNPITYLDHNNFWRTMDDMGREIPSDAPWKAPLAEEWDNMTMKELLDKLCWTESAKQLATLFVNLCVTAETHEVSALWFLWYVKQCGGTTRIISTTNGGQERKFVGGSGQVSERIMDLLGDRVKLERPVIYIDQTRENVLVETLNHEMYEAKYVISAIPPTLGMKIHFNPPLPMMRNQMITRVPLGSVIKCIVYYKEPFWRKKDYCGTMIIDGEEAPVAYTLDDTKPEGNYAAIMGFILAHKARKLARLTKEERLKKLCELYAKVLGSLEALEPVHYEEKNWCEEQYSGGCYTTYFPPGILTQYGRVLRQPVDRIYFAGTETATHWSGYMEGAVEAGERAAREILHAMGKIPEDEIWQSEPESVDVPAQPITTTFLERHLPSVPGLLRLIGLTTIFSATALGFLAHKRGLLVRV

Homo sapiens = organism: Homo sapiens; assay: Selectivity index, ratio of IC50 for recombinant human MAO-A to IC50 for recombinant human MAO-B
[2] = molecular target: T2, Amine oxidase [flavin-containing] A (Homo sapiens, UniProt P21397); assay: Inhibition of recombinant human MAO-A using p-tyramine as substrate preincubated for 15 mins followed by substrate addition measured after 20 mins by amplex red reagent based spectrophotometric assay
T2 sequence (P21397 whole entry): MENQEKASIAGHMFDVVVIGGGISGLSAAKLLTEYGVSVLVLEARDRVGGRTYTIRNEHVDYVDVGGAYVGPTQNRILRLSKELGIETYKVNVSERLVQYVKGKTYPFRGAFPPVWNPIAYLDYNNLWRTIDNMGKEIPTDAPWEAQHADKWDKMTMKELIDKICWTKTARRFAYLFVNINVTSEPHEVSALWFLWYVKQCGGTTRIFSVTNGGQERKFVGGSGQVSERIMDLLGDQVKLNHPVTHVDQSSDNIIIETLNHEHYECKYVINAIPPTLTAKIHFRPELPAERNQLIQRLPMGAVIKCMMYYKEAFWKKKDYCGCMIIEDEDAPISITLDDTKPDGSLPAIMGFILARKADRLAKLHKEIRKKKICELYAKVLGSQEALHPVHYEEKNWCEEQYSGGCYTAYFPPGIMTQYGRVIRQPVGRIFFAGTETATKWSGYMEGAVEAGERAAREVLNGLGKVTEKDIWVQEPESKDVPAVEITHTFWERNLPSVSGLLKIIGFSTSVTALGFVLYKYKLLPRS
Procedure, shortened: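 Recombinant human MAO-A with compounds at final 10⁻⁵–10 µM, preincubated 15 min at 37 °C in 50 mM sodium phosphate, pH 7.4. Reaction started by adding 200 µM Amplex Red, 2 U/mL horseradish peroxidase and 2 mM p-tyramine. IC50 came from dose-response curves in quadruplicate, as mean ± S.E.M.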

[3] = molecular target: T1, Amine oxidase [flavin-containing] B; assay: Competitive inhibition of recombinant human MAO-B using varying level of benzylamine substrate preincubated for 15 mins followed by substrate addition measured after 20 mins by Lineweaver-Burk plot analysis
Procedure, shortened: (§1)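 Recombinant human MAO-B with benzylamine at 0.065, 0.125, 0.25, 0.5, 1, 2 and 4 mM, with inhibitor at 0, 0.3, 1 and 3 nM. Amplex Red/HRP H2O2-coupled fluorescence in 50 mM sodium phosphate pH 7.4 at 37 °C. Initial rates taken from progression curves; Lineweaver-Burk double-reciprocal analysis.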

[4] = molecular target: T1, Amine oxidase [flavin-containing] B; assay: Competitive inhibition of recombinant human MAO-B assessed as Vmax for substrate using varying level of benzylamine substrate preincubated for 15 mins followed by substrate addition measured after 20 mins by Lineweaver-Burk plot analysis; procedure, shortened: as §1
Mus musculus [5] = assay: Anti-parkinson's activity in MPTP-induced C57Bl/6 mouse model of Parkinson's disease assessed as restoration of MPTP-induced weight loss at 30 mg/kg, po administered for 3 consecutive days; format: functional, organism-based
Procedure, shortened: (§2)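 Male C57Bl/6 mice, 10 weeks old, 23–25 g (n = 5-8 per group). MPTP-HCl 20 mg/kg i.p., given as 4 injections at 2 h intervals. Drug 30 mg/kg/day p.o. for 3 consecutive days spanning MPTP dosing. Vehicle was 12.5% castor oil/ethanol (equal parts) in distilled water. Saline-treated controls.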

Mus musculus [6] = assay: Anti-parkinson's activity in MPTP-induced C57Bl/6 mouse model of Parkinson's disease assessed as restoration of MPTP-induced reduction in TH-immunoreactive fiber density in striatum at 30 mg/kg, po administered for 3 consecutive days measured 6 days after MPTP injection by DAB staining based microscopic method; format: functional, organism-based; procedure, shortened: as §2
Mus musculus [7] = assay: Restoration of MPTP-induced tyrosine hydroxylase enzyme activity loss in C57Bl/6 mouse assessed as enzyme activity loss in DAergic neurons of substantia nigra pars compacta at 30 mg/kg, po administered for 3 consecutive days measured 6 days after MPTP injection by DAB staining based microscopic method; format: functional; procedure, shortened: as §2
Mus musculus [8] = assay: Anti-parkinson's activity in MPTP-induced C57Bl/6 mouse model of Parkinson's disease assessed as restoration of motor ability at 30 mg/kg, po administered for 3 consecutive days measured 6 days after MPTP injection by vertical grid test; format: functional, organism-based; procedure, shortened: as §2
Mus musculus [9] = assay: Anti-parkinson's activity in MPTP-induced C57Bl/6 mouse model of Parkinson's disease assessed as restoration of motor ability by measuring ascending ability to reach stable position at 30 mg/kg, po administered for 3 consecutive days measured 6 days after MPTP injection by coathanger method; format: functional, organism-based; procedure, shortened: as §2

pIC50 [1] | Ratio IC50 (Homo sapiens) | pIC50 [2] | SMILES | other results
6.40 | > 240 | < 4.00 | Nc1ccc(OCc2ccc(C(F)(F)F)cc2)cc1 | 
< 5.00 |  | < 5.00 | COc1ccc(CN[C@@H](C)C(N)=O)cc1 | 
6.36 | > 68 | < 4.52 | NCc1ccc(OCc2ccc(Cl)cc2)cc1 | 
5.96 | > 90 | < 4.00 | NC(=O)c1ccc(OCc2cccc(C(F)(F)F)c2)cc1 | 
5.81 | > 65 | < 4.00 | NC(=O)c1ccc(OCc2cccc(F)c2)cc1 | 
5.84 | > 68 | < 4.00 | NCc1ccc(OCc2ccccc2F)cc1 | 
6.03 | > 100 | < 4.00 | NCc1ccc(OCc2cccc(F)c2)cc1 | 
6.55 | > 350 | < 4.00 | COc1ccc(COc2ccc(CN)cc2)cc1 | 
5.49 | > 31 | < 4.00 | NCc1ccc(OCc2ccccc2)cc1 | 
6.19 | > 150 | < 4.00 | NC(=O)c1ccc(OCc2ccc(C(F)(F)F)cc2)cc1 | 
6.57 | > 360 | < 4.00 | NC(=O)c1ccc(OCc2ccc(F)cc2)cc1 | 
6.76 | > 170 | < 4.52 | COc1cccc(COc2ccc(CN)cc2)c1 | 
6.34 | > 220 | < 4.00 | NCc1ccc(OCc2ccc(F)cc2)cc1 | 
5.98 | > 95 | < 4.00 | NC(=O)c1ccc(OCc2ccccc2F)cc1 | 
5.69 | > 49 | < 4.00 | NC(=O)c1ccc(OCc2ccccc2C(F)(F)F)cc1 | 
5.50 | > 32 | < 4.00 | NCc1ccc(OCc2ccccc2C(F)(F)F)cc1 | 
5.48 | > 30 | < 4.00 | Nc1ccc(OCc2ccc(F)cc2)cc1 | 
6.41 | > 250 | < 4.00 | NCc1ccc(OCc2cccc(C(F)(F)F)c2)cc1 | 
6.59 | > 380 | < 4.00 | NCc1ccc(OCc2cccc(Cl)c2)cc1 | 

The remaining lines, values behind:

SMILES | pIC50 [1] | Ratio IC50 (Homo sapiens) | pIC50 [2] | other results
CC(=O)N[C@H]1CC(=O)N(c2ccc(OCc3cccc(F)c3)cc2)C1 [SEMBRAGILINE] | 7.80 |  |  | 
Cl.NCCc1ccc(OCc2ccc(C(F)(F)F)cc2)cc1 | 8.05 | > 11000 | < 4.00 | pKi [3]: 8.16; Vmax [4]: 5.86 ×10⁷ U/min; Activity (Mus musculus [5]): Active; Activity (Mus musculus [6]): Active; Activity (Mus musculus [7]): 38%; Activity (Mus musculus [8]): Active; Activity (Mus musculus [9]): Active
COc1cccc(COc2ccc(CCN)cc2)c1 | 6.52 | > 33 | < 5.00 | 
NCCc1ccc(OCc2ccccc2Cl)cc1 | 5.55 | > 3.5 | < 5.00 | 
NCCc1ccc(-c2cccc(F)c2)cc1 | < 5.00 |  | < 5.00 | 
NCCc1ccc(-c2cccc(Cl)c2)cc1 | 5.68 | > 4.7 | < 5.00 | 
NCCc1ccc(-c2cccc(C(F)(F)F)c2)cc1 | 5.80 | > 6.4 | < 5.00 | 
NCCc1ccc(-c2ccccc2Cl)cc1 | 5.08 | > 1.2 | < 5.00 | 
Nc1ccc(OCc2cccc(F)c2)cc1 | 5.61 | > 40 | < 4.00 | 
NCc1ccc(OCc2ccc(C(F)(F)F)cc2)cc1 | 6.87 | > 730 | < 4.00 | 
NCCc1ccc(OCc2ccc(Cl)cc2)cc1 | 7.23 | > 1600 | < 4.00 | 
NCCc1ccc(OCc2ccc(F)cc2)cc1 | 6.96 | > 910 | < 4.00 | 
NCCc1ccc(OCc2ccccc2C(F)(F)F)cc1 | 5.74 | > 55 | < 4.00 | 
Nc1ccc(OCc2ccccc2F)cc1 | < 5.00 |  | < 4.52 | 
NCCc1ccc(OCc2cccc(C(F)(F)F)c2)cc1 | 6.96 | > 900 | < 4.00 | 
NCCc1ccc(OCc2cccc(Cl)c2)cc1 | 7.21 | > 1600 | < 4.00 | 
COc1ccc(-c2ccc(CCN)cc2)cc1 | 5.24 | > 1.7 | < 5.00 | 
COc1cccc(-c2ccc(CCN)cc2)c1 | 5.30 | > 1.9 | < 5.00 | 
NCCc1ccc(-c2ccc(C(F)(F)F)cc2)cc1 | 7.39 | > 240 | < 5.00 | 
NCCc1ccc(-c2ccc(Cl)cc2)cc1 | 6.20 | > 16 | < 5.00 | 
NCCc1ccc(OCc2cccc(F)c2)cc1 | 6.71 | > 510 | < 4.00 | 
NCCc1ccc(OCc2ccccc2F)cc1 | 6.40 | > 25 | < 5.00 | 
NCCc1ccc(-c2ccccc2F)cc1 | < 5.00 |  | < 5.00 | 
Nc1ccc(OCc2ccccc2C(F)(F)F)cc1 | < 5.00 |  | < 4.00 | 
NCCc1ccc(-c2ccc(F)cc2)cc1 | 5.17 | > 1.5 | < 5.00 | 
Nc1ccc(OCc2cccc(C(F)(F)F)c2)cc1 | 5.82 | > 66 | < 4.00 | 
